Published values collected from several papers.
Compare with care: the assays were run in different laboratories.
Target: Mitogen-activated protein kinase 14 (MAPK14, Homo sapiens, UniProt Q16539)

SMILES	observed	technique	tested at	remaining binding [%]
Nc1cnc(N2CCc3cc(S(=O)(=O)Nc4c(F)cc(Cl)cc4F)cc(N4CCCC4=O)c32)nc1	cell-free assay	competition with immobilised ligand	1 µM	100
C[C@H]1CCN(c2nccc(-c3cnn4ncccc34)n2)C1	binding	–	1 µM	100
c1cncc(-c2cccc(Nc3nccc(NC4CCCCC4)n3)c2)c1	binding	competition with immobilised ligand	10 µM	85
COc1ccc2cc(OCC3(C(=O)O)CN(C(=O)c4ccc(F)cc4)C3)ccc2c1	cell-free assay	competition with immobilised ligand	1 µM	100
Cc1cnn2ncc(-c3ccnc(N(C)C)n3)c2c1	binding	–	1 µM	100
O=C(N1CCS(=O)(=O)CC1)N1C[C@H](c2ccc(OC(F)(F)F)cc2)C[C@H](c2nc(C3CC3)no2)C1	cell-free assay	competition with immobilised ligand	1 µM	100
CC(C)(C)c1ccc(-c2nc(CBr)nn2-c2cccc(O)c2)cc1	cell-free assay	competition with immobilised ligand	10 µM	100
O=C(Nc1ccc(Oc2ccc(F)cc2)cc1)N1CCc2ncccc2[C@H]1c1ccc(F)cc1	cell-free assay	competition with immobilised ligand	1 µM	100
O=C(c1ccc(Nc2ncc(Cl)c(-c3cc4ccccc4s3)n2)cc1)N1CCC(N2CCCC2)CC1	binding	competition with immobilised ligand	1 µM	100
F[C@@H]1CCN(c2nccc(-c3cnn4ncccc34)n2)C1	binding	–	1 µM	100
CNC(=O)[C@@H]1CC[C@@H](n2c(-c3ccc4cnccc4c3)nc3ccc(C(=O)NCc4cccc(C(N)=O)c4)cc32)C1	binding	competition with immobilised ligand	1 µM	99
CC(=O)Nc1c(C(C)=O)c(=O)n(C)c2nc(-c3ccc(Cl)cc3Cl)c(-c3ccc(Cl)cc3)cc12	cell-free assay	competition with immobilised ligand	1 µM	100
COc1cnc(Nc2cccc(S(N)(=O)=O)c2)nc1N1CCN(c2ccccc2)CC1	binding	competition with immobilised ligand	1 µM	100
CNCc1ccccc1-c1csc([C@@H](C)Nc2nc(C)nc3cc(OC)c(OC)cc23)c1	cell-free assay	competition with immobilised ligand	1 µM	87
O=C(c1ccc(Nc2ncc(Cl)c(-c3ccc(Cl)s3)n2)cc1)N1CCC(N2CCCC2)CC1	binding	competition with immobilised ligand	1 µM	91
C[C@@H]1CN(c2ccc3ncc(-c4ccc5[nH]nc(C6CC6)c5c4)n3n2)C[C@H](C)O1	binding	competition with immobilised ligand	50 nM	100
CN(C)c1nccc(-c2cnn3ncccc23)n1	binding	–	1 µM	91
O=C(O)[C@H]1[C@H](Cn2nnc3ccccc3c2=O)CC[C@@H]1C(=O)c1ccc(OCCC2CCOCC2)cc1	cell-free assay	competition with immobilised ligand	1 µM	85
O=C(NCC1CCOCC1)c1n[nH]cc1NC(=O)c1c(F)cccc1F	binding	competition with immobilised ligand	1 µM	100
CC1CCCN1c1nccc(-c2cnn3ncccc23)n1 (stereo not shown)	binding	–	1 µM	100
Nc1ncc2c(n1)-c1c([nH]c3ccc(C#CC4CC4)cc13)CCCC2	binding	competition with immobilised ligand	1 µM	98
CN(c1nccc(-c2cnn3ncccc23)n1)C1CC1	binding	–	1 µM	100
Cc1cnc(Nc2ccc(C(=O)N3CCC(N4CCCC4)CC3)cc2)nc1-c1cc2ccccc2s1	binding	competition with immobilised ligand	1 µM	100
Cc1c[nH]c2nccc(Oc3c(F)cc(Nc4cc(Cl)nc(N)n4)cc3F)c12	cell-free assay	competition with immobilised ligand	0.1 µM	100
N[C@@H]1CCN(c2nccc(-c3cnn4ncccc34)n2)C1	binding	–	1 µM	100
